# Assays:
# rhinovirus A2 = test: Antiviral activity against human rhinovirus 2 infected in MDCK cells; format: functional, organism-based; conditions: Rhinovirus A
# [1] = Cytotoxicity against human rhinovirus 2 infected MDCK cells; format: cell-based, Canis lupus familiaris; conditions: dog, MDCK cells infected with human rhinovirus 2
# [2] = Selectivity index, ratio of CC50 for human rhinovirus 2 infected MDCK cells to EC50 for antiviral activity against human rhinovirus 2 infected in MDCK cells; format: toxicity, cell-based; conditions: dog, MDCK cells infected with human rhinovirus 2; read-out: Ratio CC50/EC50
# unidentified adenovirus = test: Antiviral activity against Adenovirus Chicago 65089 infected in human A549 cells; format: functional, organism-based; conditions: Chicago 65089, A549
# [3] = Cytotoxicity against Adenovirus Chicago 65089 infected human A549 cells; format: cell-based; conditions: A549 cells infected with Adenovirus Chicago 65089
# Outline: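 Respiratory-virus panel screen on A-549 cells, with compounds supplied as DMSO solutions. CC50 is the cell inhibitory concentration at the 50% endpoint, in µM.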
# [4] = Selectivity index, ratio of CC50 for Adenovirus Chicago 65089 infected human A549 cells to EC50 for antiviral activity against Adenovirus Chicago 65089 infected in human A549 cells; format: toxicity, cell-based; conditions: A549 cells infected with Adenovirus Chicago 65089, read-out: Ratio CC50/EC50
# [5] = Antiviral activity against SARS coronavirus Urbani infected in African green monkey Vero 76 cells; format: functional, cell-based; conditions: Severe acute respiratory syndrome-related coronavirus
# [6] = Cytotoxicity against SARS coronavirus Urbani infected African green monkey Vero 76 cells; format: cell-based; conditions: chlorocebus sabaeus, Vero 76 cells infected with SARS coronavirus Urbani
# human papillomavirus 11 = test: Antiviral activity against HPV11 infected in PHK cells epithelial raft cultures by standard AACF screening assay; format: functional, organism-based; conditions: human papillomavirus 11, PHK
# [7] = Cytotoxicity against HPV11 infected PHK cells epithelial raft cultures by standard AACF screening assay; format: cell-based; conditions: human
# [8] = Selectivity index, ratio of CC50 for HPV11 infected PHK cells epithelial raft cultures by standard AACF screening assay to EC50 for HPV11 infected in PHK cells epithelial raft cultures by standard AACF screening assay
# Hepatitis B virus = test: Antiviral activity against HBV infected in human HepG2(2.2.15) cells; format: functional, organism-based
# Outline: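 Primary anti-HBV screen in confluent 2.2.15 cells, run alongside a toxicity assay in the same cells. Compounds were supplied as DMSO solutions.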
# [9] = Cytotoxicity against HBV infected human HepG2(2.2.15) cells; format: cell-based; conditions: HBV infected HepG2(2.2.15) cells
# Outline: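 Toxicity was measured on confluent 2.2.15 cells alongside the primary anti-HBV assay. CC50 is given in µM.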
# Hepatitis C virus = test: Antiviral activity against HCV infected in human Huh7ET cells assessed as reduction in HCV RNA-derived luciferase activity at 20 uM by luciferase reporter gene assay; format: functional, Hepacivirus hominis; conditions: Huh-7
# Outline: (§1)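 HCV RNA replicon assay in Huh7 ET cells. Compounds were added in triplicate at a single concentration of 20 µM. Antiviral activity was read as HCV RNA-derived luciferase signal, expressed as % of control. Toxicity was read as β-actin RNA, % of control. SI = toxicity/antiviral activity. Interferon-α (2 IU/mL) was the positive control.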
# [10] = Toxicity against human Huh7ET cells assessed as reduction in beta-actin RNA levels at 20 uM; format: cell-based, Huh-7; conditions: Huh7ET cells, values are per cent of control
# Outline: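 HCV RNA replicon assay in Huh7 ET cells. Compounds were added in triplicate at a single concentration of 20 µM. Cytotoxicity was read as β-actin RNA as % of control, alongside HCV RNA-derived luciferase activity. Interferon-α (2 IU/mL) was the positive control.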
# [11] = Selectivity index, ratio of toxicity against human Huh7ET cells assessed as reduction in beta-actin RNA levels at 20 uM to antiviral activity against HCV infected in human Huh7ET cells assessed as reduction in HCV RNA-derived luciferase activity at 20 uM by luciferase reporter gene assay; format: cell-based, Huh-7; conditions: read-out: Selectivity Index; outline: as §1
# [12] = Antiviral activity against Influenza A virus (A/California/07/2009(H1N1)) infected in MDCK cells; format: functional, cell-based
# [13] = Cytotoxicity against Influenza A virus (A/California/07/2009(H1N1)) infected MDCK cells; format: cell-based, Canis lupus familiaris; conditions: dog
# [14] = Selectivity index, ratio of CC50 for Influenza A virus (A/California/07/2009(H1N1)) infected MDCK cells to EC50 for antiviral activity against Influenza A virus H1N1 (A/California/07/2009(H1N1)) infected in MDCK cells; format: toxicity, cell-based; conditions: dog; read-out: Ratio CC50/EC50
# [15] = Antiviral activity against Influenza A virus (A/Brisbane/10/2007(H3N2)) infected in MDCK cells; format: functional, cell-based
# [16] = Cytotoxicity against Influenza A virus (A/Brisbane/10/2007(H3N2)) infected MDCK cells; format: cell-based, Canis lupus familiaris; conditions: dog
# [17] = Selectivity index, ratio of CC50 for Influenza A virus (A/Brisbane/10/2007(H3N2)) infected MDCK cells to EC50 for antiviral activity against Influenza A virus (A/Brisbane/10/2007(H3N2)); format: toxicity, cell-based; conditions: dog; read-out: Ratio CC50/EC50
# [18] = Antiviral activity against Influenza A virus (A/Viet Nam/1203/2004(H5N1)) infected in MDCK cells; format: functional, cell-based
# [19] = Cytotoxicity against Influenza A virus (A/Viet Nam/1203/2004(H5N1)) infected MDCK cells; format: cell-based, Canis lupus familiaris; conditions: dog
# [20] = Selectivity index, ratio of CC50 for Influenza A virus (A/Viet Nam/1203/2004(H5N1)) infected MDCK cells to EC50 for antiviral activity against Influenza A virus (A/Viet Nam/1203/2004(H5N1)) infected in MDCK cells; format: toxicity, cell-based; conditions: dog; read-out: Ratio CC50/EC50
# Influenza B virus = test: Antiviral activity against Influenza B virus (B/Florida/4/2006) in MDCK cells; format: functional, cell-based; conditions: B/Florida/4/2006, MDCK
# [21] = Cytotoxicity against Influenza B virus (B/Florida/4/2006) infected MDCK cells; format: cell-based, Canis lupus familiaris; conditions: dog
# [22] = Selectivity index, ratio of CC50 for Influenza B virus (B/Florida/4/2006) infected MDCK cells to EC50 for antiviral activity against Influenza B virus (B/Florida/4/2006) in MDCK cells; format: toxicity, cell-based; conditions: dog; read-out: Ratio CC50/EC50
# [23] = Selectivity index, ratio of CC50 for ARS coronavirus Urbani infected African green monkey Vero 76 cells to EC50 for antiviral activity against ARS coronavirus Urbani infected in African green monkey Vero 76 cells; format: toxicity, cell-based; conditions: Vero 76 cells infected with SARS coronavirus Urbani, read-out: Ratio CC50/EC50
SMILES,EC50 (rhinovirus A2) [µM],CC50 [1] [µM],EC50 (unidentified adenovirus) [µM],CC50 [3] [µM],EC50 [5] [µM],CC50 [6] [µM],EC50 (human papillomavirus 11) [µM],CC50 [7] [µM],Ratio CC50/EC50 [8],EC50 (Hepatitis B virus) [µM],EC90 (Hepatitis B virus) [µM],CC50 [9] [µM],inhibition at 20 µM (Hepatitis C virus) [%],"response, % of control at 20 µM [10] [%]",selectivity ratio at 20 µM [11],EC50 [18] [µM],CC50 [19] [µM],selectivity ratio [20],EC50 (Influenza B virus) [µM],CC50 [21] [µM],also measured
COC(=O)[C@H]1[C@@H](C(=O)OC)C2(C(=O)OC)CC[C@@H]3[C@](C)(CCC[C@@]3(C)C(=O)OC)[C@H]2C[C@H]1C(=O)C(C)C (stereo partly specified),32,32,32,32,> 30,30,> 50,< 50,30,> 10,> 10,189,0.6,88.1,< 1,3.2,3.3,1,3.2,3.5,selectivity ratio [2]: 1; selectivity ratio [4]: 1; EC50 [12]: 32 µM; CC50 [13]: 33 µM; selectivity ratio [14]: 1; EC50 [15]: 32 µM; CC50 [16]: 33 µM; selectivity ratio [17]: 1; selectivity ratio [22]: 1.1
COC(=O)[C@H](C)NC(=O)[C@]1(C)CCC[C@]2(C)[C@H]3C[C@H]4C(C(C)C)=C[C@]3(CC[C@H]21)[C@@H]1C(=O)CCC(=O)[C@@H]14,> 25,25,> 47,47,30,32,< 25,< 25,20,> 10,> 10,86,60.8,54,> 1,31,33,1.1,22,33,selectivity ratio [23]: 1.1; selectivity ratio [22]: 1.5

# Source: ChEMBL document CHEMBL3616462, “Synthesis and antiviral activity of maleopimaric and quinopimaric acids' derivatives” (Bioorg Med Chem, 2015)
